Experimental data reported in ChEMBL document CHEMBL2169867, “Novel β-amino acid derivatives as inhibitors of cathepsin A” (J Med Chem, 2012).
Values belong to the compound of their own block, whether it stands above or below them. Active and inactive are the calls of the source. The calls are words filed in the database; no cut-off is given here.

What was measured:
[1] = target: T1, Lysosomal protective protein (Homo sapiens, UniProt P10619); assay: Inhibition of human recombinant Myc-His10-tagged cathepsin A expressed in baculovirus infected Sf9 cells using BodipyFL labeled bradykinin as substrate incubated for 15 mins prior to substrate addition measured after 15 mins by fluorimetric analysis
T1 sequence (P10619 whole entry): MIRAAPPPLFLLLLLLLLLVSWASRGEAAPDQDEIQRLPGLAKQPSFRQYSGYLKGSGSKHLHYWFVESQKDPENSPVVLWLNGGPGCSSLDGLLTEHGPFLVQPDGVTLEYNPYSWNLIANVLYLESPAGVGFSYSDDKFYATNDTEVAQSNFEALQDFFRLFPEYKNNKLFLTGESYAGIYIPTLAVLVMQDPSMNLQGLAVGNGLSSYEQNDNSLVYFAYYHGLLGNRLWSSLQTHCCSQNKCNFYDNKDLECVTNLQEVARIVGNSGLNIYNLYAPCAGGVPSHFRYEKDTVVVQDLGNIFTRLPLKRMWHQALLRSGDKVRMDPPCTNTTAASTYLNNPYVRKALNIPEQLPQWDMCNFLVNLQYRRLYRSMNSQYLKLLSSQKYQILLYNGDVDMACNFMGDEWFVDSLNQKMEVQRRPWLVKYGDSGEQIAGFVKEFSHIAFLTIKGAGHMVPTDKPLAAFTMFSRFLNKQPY

[2] = target: Neprilysin (Homo sapiens, UniProt P08473); assay: Inhibition of human recombinant NEP using Mca-RPPGFSAFK(Dnp)-OH as substrate incubated for 15 mins prior to substrate addition measured after 20 to 30 mins by fluorimetric analysis
Neprilysin, sequence (P08473 whole entry): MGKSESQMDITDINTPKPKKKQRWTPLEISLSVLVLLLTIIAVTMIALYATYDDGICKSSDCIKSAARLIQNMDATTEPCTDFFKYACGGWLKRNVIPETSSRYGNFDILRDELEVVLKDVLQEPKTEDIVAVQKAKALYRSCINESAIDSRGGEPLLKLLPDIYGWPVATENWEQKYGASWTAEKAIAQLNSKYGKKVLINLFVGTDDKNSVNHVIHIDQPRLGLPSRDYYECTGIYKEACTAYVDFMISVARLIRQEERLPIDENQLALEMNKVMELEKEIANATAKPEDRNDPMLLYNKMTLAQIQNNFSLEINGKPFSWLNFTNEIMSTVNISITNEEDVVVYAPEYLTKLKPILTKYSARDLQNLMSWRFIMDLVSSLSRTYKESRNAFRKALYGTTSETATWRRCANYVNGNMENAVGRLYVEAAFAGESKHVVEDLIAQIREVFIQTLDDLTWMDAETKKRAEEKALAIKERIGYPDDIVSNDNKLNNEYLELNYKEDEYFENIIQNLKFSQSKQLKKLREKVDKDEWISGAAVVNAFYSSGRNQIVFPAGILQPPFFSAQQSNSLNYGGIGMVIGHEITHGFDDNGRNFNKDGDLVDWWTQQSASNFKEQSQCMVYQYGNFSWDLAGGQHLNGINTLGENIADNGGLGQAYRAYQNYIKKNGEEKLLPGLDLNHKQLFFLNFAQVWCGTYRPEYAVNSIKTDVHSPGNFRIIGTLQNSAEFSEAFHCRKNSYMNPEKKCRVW
Outline: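 Recombinant human NEP and inhibitor preincubated 15 min at room temperature in reaction buffer, then substrate added. Fluorescence read after 20-30 min at room temperature. % inhibition and IC50 calculated against internal high and low controls.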

[3] = target: CYP3A4 (Homo sapiens, UniProt P08684); assay: (§1) Induction of CYP3A4 relative to control; assay type: ADME; conditions: human
CYP3A4, sequence (P08684 whole entry): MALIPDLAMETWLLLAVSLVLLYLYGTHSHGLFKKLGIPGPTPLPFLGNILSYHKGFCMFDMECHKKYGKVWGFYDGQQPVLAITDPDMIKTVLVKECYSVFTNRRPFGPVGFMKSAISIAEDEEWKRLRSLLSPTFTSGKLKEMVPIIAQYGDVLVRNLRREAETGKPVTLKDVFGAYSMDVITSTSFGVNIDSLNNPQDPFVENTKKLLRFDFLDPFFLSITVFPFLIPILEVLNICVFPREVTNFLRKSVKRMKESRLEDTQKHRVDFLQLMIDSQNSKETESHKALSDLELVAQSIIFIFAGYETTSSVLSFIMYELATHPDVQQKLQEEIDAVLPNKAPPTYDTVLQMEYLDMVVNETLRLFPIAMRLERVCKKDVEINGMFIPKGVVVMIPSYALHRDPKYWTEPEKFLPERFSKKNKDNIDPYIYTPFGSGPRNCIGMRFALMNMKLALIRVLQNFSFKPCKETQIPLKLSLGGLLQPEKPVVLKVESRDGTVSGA

[4] = target: Cathepsin A (Homo sapiens); assay: Inhibition of cathepsin A
[5] = Permeability across human Caco2 cells; assay type: ADME, cell-based; conditions: Caco-2, read-out: permeability
[6] = system: Rattus norvegicus; assay: Antihypertensive activity in Wistar rat assessed as bradykinin-dependent diuresis at 1 mg/kg, iv administered as bolus measured as urine flow rate (reference value: 11.6 uL/min); assay type: functional
[7] = system: Rattus norvegicus; assay: Effect on glomerular filtration rate in Wistar rat assessed as change in creatinine excretion at 30 mg/kg, po relative to vehicle-treated control; assay type: functional, organism-based; parameters: dose 30 mg/kg
Outline: (§2)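 Male Wistar rats dosed po at 30 mg kg⁻¹ day⁻¹. Urine collected over 6 h before and after treatment. Bradykinin measured by commercial RIA; creatinine excretion also determined. Mean ± SEM, n = 9-10; paired t test.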

[8] = system: Rattus norvegicus; assay: Antihypertensive activity in Wistar rat assessed as increase in bradykinin level in urine at 30 mg/kg, po relative to vehicle-treated control; assay type: functional; outline: as §2
[9] = AUC (0 to infinity) in Sprague-Dawley rat heart at 10 mg/kg, po; assay type: ADME, organism-based; parameters: time infinity, dose 10 mg/kg, route oral
Outline: (§3)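 Male Sprague-Dawley rats; single oral 10 mg/kg in glycofurol 75 (19%)/Cremophor RH40 (6%)/water (75%). Plasma and heart sampled at eight time points over 24 h, three animals per time point, nonserial design. Heart homogenized with water (2 g per 1 g tissue). Concentrations measured by LC-MS/MS with a structurally related internal standard; AUC(0-inf) taken from plasma concentration-time curves.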

[10] = Cmax in Sprague-Dawley rat heart at 10 mg/kg, po; assay type: ADME, organism-based; parameters: dose 10 mg/kg, route oral; outline: as §3
[11] = AUC (0 to infinity) in Sprague-Dawley rat plasma at 10 mg/kg, po; assay type: ADME, organism-based; parameters: time infinity, dose 10 mg/kg, route oral; outline: as §3
[12] = Cmax in Sprague-Dawley rat plasma at 10 mg/kg, po; assay type: ADME, organism-based; parameters: dose 10 mg/kg, route oral; outline: as §3
[13] = target: Cytochrome P450 3A4 (Homo sapiens, UniProt P08684); assay: as §1; assay type: ADME
Cytochrome P450 3A4, sequence (P08684 whole entry): as above

[14] = system: Mus musculus; assay: Cardioprotective activity against angiotensin 2-induced cardiac hypertrophy in B6.129P2-ApoE/J mouse assessed as left ventricular relaxation time at 100 mg/kg/day, po administered BID after 4 weeks (reference value: 8.73 0.41 ms); assay type: functional, Heart left ventricle
[15] = system: Mus musculus; assay: Cardioprotective activity against angiotensin 2-induced cardiac hypertrophy in B6.129P2-ApoE/J mouse assessed as left ventricular end diastolic pressure at 100 mg/kg/day, po administered BID after 4 weeks (reference value: 15.49 1.95 mmHg); assay type: functional, Heart left ventricle
[16] = system: Mus musculus; assay: Cardioprotective activity against angiotensin 2-induced cardiac hypertrophy in B6.129P2-ApoE/J mouse assessed as left ventricular end systolic pressure at 100 mg/kg/day, po administered BID after 4 weeks (reference value: 139.36 9.79 mmHg); assay type: functional, Heart left ventricle
[17] = system: Mus musculus; assay: Cardioprotective activity against angiotensin 2-induced cardiac hypertrophy in B6.129P2-ApoE/J mouse assessed as ejection fraction at 100 mg/kg/day, po administered BID after 4 weeks (reference value: 51.14 2.49 %); assay type: functional, Heart
[18] = system: Mus musculus; assay: Cardioprotective activity against angiotensin 2-induced cardiac hypertrophy in B6.129P2-ApoE/J mouse assessed as heart rate at 100 mg/kg/day, po administered BID after 4 weeks (reference value: 403.23 7.98 bpm); assay type: functional
[19] = system: Mus musculus; assay: Cardioprotective activity against angiotensin 2-induced cardiac hypertrophy in B6.129P2-ApoE/J mouse assessed as mean arterial pressure at 100 mg/kg/day, po administered BID after 4 weeks (reference value: 99.03 6.82 mmHg); assay type: functional, Heart
[20] = system: Mus musculus; assay: Ratio of left ventricular wet weight to body weight in B6.129P2-ApoE/J mouse at 100 mg/kg/day, po administered BID after 4 weeks (reference value: 5.99 0.28 mg/g); assay type: functional
[21] = system: Mus musculus; assay: Cardioprotective activity against angiotensin 2-induced cardiac hypertrophy in B6.129P2-ApoE/J mouse assessed as left ventricular wet weight at 100 mg/kg/day, po administered BID after 4 weeks (reference value: 182.03 […]); assay type: functional, Heart left ventricle
[22] = system: Mus musculus; assay: Toxicity in B6.129P2-ApoE/J mouse assessed as body weight at 100 mg/kg/day, po administered BID after 4 weeks (reference value: 30.48 0.52 g); assay type: organism-based; parameters: route oral; conditions: in vivo, 672 h

IC50 [1]: 76 nM
SMILES: Cc1ccc(F)cc1C(CC(=O)O)NC(=O)c1cc(=O)n(-c2ccccc2F)[nH]1 (racemic)

IC50 [1]: 87 nM
SMILES: Cc1ccccc1[C@H](CC(=O)O)NC(=O)c1cc(=O)n(-c2ccc(F)cc2)[nH]1

IC50 [1]: 30 nM
SMILES: COc1c(F)c(C(=O)N[C@@H](CC(=O)O)c2ccccc2C)nn1-c1ccccc1F

IC50 [1]: 200 nM
SMILES: O=C(O)CC(NC(=O)c1cc(=O)n(-c2ccccc2)[nH]1)c1ccc(Oc2ccccc2)cc1 (racemic)

IC50 [2]: 300 nM | IC50 [1]: > 30000 nM
SMILES: O=C(O)CC(NC(=O)c1cc(=O)n(-c2ccc(Cl)cc2)[nH]1)c1cc(Cl)ccc1Cl (racemic)

IC50 [1]: 252 nM
SMILES: Cc1cccc([C@H](CC(=O)O)NC(=O)c2cc(=O)n(-c3ccccc3F)[nH]2)c1

IC50 [1]: 274 nM
SMILES: Cc1ccc([C@H](CC(=O)O)NC(=O)c2cc(=O)n(-c3ccccc3F)[nH]2)cc1

IC50 [1]: 102 nM
SMILES: Cc1ccccc1[C@H](CC(=O)O)NC(=O)c1cc(=O)n(-c2cccc(Cl)c2)[nH]1

IC50 [1]: 110 nM
SMILES: COc1c(Cl)c(C(=O)N[C@@H](CC(=O)O)c2ccccc2C)nn1-c1ccccc1F

Emax [3]: 51% | IC50 [1]: 15 nM | IC50 [4]: 15 nM
SMILES: CCOc1cc(C(=O)N[C@@H](CC(=O)O)c2ccccc2C)nn1-c1ccccc1F

IC50 [1]: 803 nM
SMILES: Cc1ccc(C)c(-n2[nH]c(C(=O)NC(CC(=O)O)c3ccc(-c4ccccc4)cc3)cc2=O)c1 (racemic)

IC50 [1]: 120 nM
SMILES: O=C(O)CC(NC(=O)c1cc(=O)n(-c2ccc(F)cc2F)[nH]1)c1cccc(Cl)c1Cl (racemic)

IC50 [1]: 226 nM
SMILES: O=C(O)CC(NC(=O)c1cc(=O)n(-c2ccccc2F)[nH]1)c1ccccc1 (racemic)

IC50 [1]: 25 nM
SMILES: O=C(O)CC(NC(=O)c1cc(=O)n(-c2ccccc2F)[nH]1)c1ccc(-c2ccc(F)cc2)cc1 (racemic)

Emax [3]: 72% | IC50 [2]: 27000 nM | IC50 [1]: 15 nM | IC50 [4]: 15 nM
SMILES: Cc1ccccc1[C@H](CC(=O)O)NC(=O)c1cc(OCC2CC2)n(-c2ccccc2F)n1

IC50 [1]: 110 nM
SMILES: Cc1ccccc1[C@H](CC(=O)O)NC(=O)c1nn(-c2ccccc2)cc1O

IC50 [1]: 5380 nM
SMILES: Cc1ccc(C)c(-n2[nH]c(C(=O)NC(CC(=O)O)c3ccc(F)cc3)cc2=O)c1 (racemic)

Papp [5]: > 2 ×10⁻⁶ cm/s | IC50 [1]: 3 nM
SMILES: Cc1ccccc1[C@H](CC(=O)O)NC(=O)c1cc(OCC(=O)C(C)(C)C)n(-c2ccccc2F)n1

IC50 [1]: 100 nM
SMILES: COc1cn(-c2ccccc2)nc1C(=O)N[C@@H](CC(=O)O)c1ccccc1C

IC50 [1]: 10 nM
SMILES: Cc1ccccc1[C@H](CC(=O)O)NC(=O)c1cc(OC[C@@H](O)C(C)(C)C)n(-c2ccccc2F)n1

AUC(0-inf) [9]: 1600 ng·h/mL | Cmax [10]: 426 ng/mL | AUC(0-inf) [11]: 5300 ng·h/mL | Cmax [12]: 1360 ng/mL | Activity [13]: Not Active | Papp [5]: > 2 ×10⁻⁶ cm/s | IC50 [2]: > 1000 nM | inhibition [2]: inactive
SMILES: Cc1ccccc1[C@H](CC(=O)O)NC(=O)c1cc(OC[C@H](O)C(C)(C)C)n(-c2ccccc2F)n1
Activity [6]: 27.7 µL/min | Activity [7]: inactive | fold change (FC) [8]: 2

IC50 [1]: 357 nM
SMILES: COc1ccccc1[C@H](CC(=O)O)NC(=O)c1cc(=O)n(-c2ccccc2F)[nH]1

IC50 [1]: 70 nM
SMILES: CC(C)(C)[C@H](O)COc1cc(C(=O)N[C@@H](CC(=O)O)c2ccc(Cl)cc2Cl)nn1-c1ccccc1F

IC50 [2]: < 60 nM | IC50 [1]: 100 nM
SMILES: O=C(O)CC(NC(=O)c1cc(=O)n(-c2ccccc2)[nH]1)c1cccc(Cl)c1Cl (racemic)

SMILES: CC(=O)S[C@@H]1CC2=CC(=O)CC[C@]2(C)[C@H]2CC[C@@]3(C)[C@@H](CC[C@@]34CCC(=O)O4)[C@H]12 [SPIRONOLACTONE]
Time [14]: 7.52 ms | Activity [15]: 14.93 mmHg | Activity [16]: 137.39 mmHg | Activity [17]: 58.59% | Activity [18]: 410.78 bpm | Activity [19]: 103.99 mmHg | Ratio [20]: 5.07 mg/g | Activity [21]: 145.96 mg | Activity [22]: 28.84 g

IC50 [1]: 7800 nM
SMILES: Cc1ccccc1[C@@H](CC(=O)O)NC(=O)c1cc(=O)n(-c2ccccc2)[nH]1

Papp [5]: > 2 ×10⁻⁶ cm/s | IC50 [1]: 60 nM
SMILES: CC(C)(C)C(=O)COc1cc(C(=O)N[C@@H](CC(=O)O)c2ccc(Cl)cc2Cl)nn1-c1ccccc1F

IC50 [1]: 59 nM
SMILES: Cc1ccccc1[C@H](CC(=O)O)NC(=O)c1cc(=O)n(-c2cccc(F)c2)[nH]1

AUC(0-inf) [9]: 2600 ng·h/mL | Cmax [10]: 872 ng/mL | AUC(0-inf) [11]: 9300 ng·h/mL | Cmax [12]: 2670 ng/mL | Activity [13]: Not Active | Papp [5]: > 2 ×10⁻⁶ cm/s | IC50 [2]: > 1000 nM | inhibition [2]: inactive | IC50 [1]: 50 nM
SMILES: CC(C)(C)[C@@H](O)COc1cc(C(=O)N[C@@H](CC(=O)O)c2ccc(Cl)cc2Cl)nn1-c1ccccc1F
Activity [6]: 36.5 µL/min | Activity [7]: inactive | fold change (FC) [8]: 2

IC50 [1]: 70 nM
SMILES: Cc1ccccc1[C@H](CC(=O)O)NC(=O)c1cc(=O)n(-c2ccccc2)[nH]1

IC50 [1]: 375 nM
SMILES: O=C(O)C[C@H](NC(=O)c1cc(=O)n(-c2ccccc2F)[nH]1)c1ccccc1C(F)(F)F

IC50 [1]: 57 nM
SMILES: Cc1ccccc1[C@H](CC(=O)O)NC(=O)c1cc(=O)n(-c2ccccc2Cl)[nH]1
